Columns and labels:
Daoy = assay: Cytotoxicity against human Daoy cells by MTT assay; type: functional; settings: read-out: ED50 (the source's name)
Method in brief: (§1)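 Cells grown in serum-supplemented RPMI-1640 at 37 °C, 5% CO2. Seeded at 2880 cells/well for 4 h, then samples added at 1, 10, 20 and 40 µg/mL and incubated 3 days at 37 °C. MTT added for 5 h, formazan dissolved in DMSO, absorbance read at 550 nm. ED50 is the concentration giving 50% reduction of absorbance relative to untreated cells.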

WiDr = assay: Cytotoxicity against human WiDr cells by MTT assay; type: functional; settings: read-out: ED50 (the source's name); method in brief: as §1

| SMILES | EC50 (Daoy) | EC50 (WiDr) |
| --- | --- | --- |
| CO[C@@]12[C@H](COC(N)=O)C3=C(C(=O)C(C)=C(N)C3=O)N1C[C@@H]1N[C@@H]12 [MITOMYCIN] | 0.21 µM | 0.18 µM |
| C=C1CC[C@@H]2CCC3=C(C2(C)C)[C@](O)(C/C(C)=C/[C@@H](O)C1)OC3=O [CESPIHYPOTIN V] | 60 µM | > 60 µM |
| C=C1CC[C@@H]2CCC(=O)[C@@](O)([C@@H](O)C/C(C)=C/C(=O)C1)C2(C)C [CESPIHYPOTIN T] | 9.3 µM | 7.5 µM |
| C=C1CC[C@@H]2CCC3=C(C2(C)C)[C@@](OC)(C/C(C)=C/[C@@H](O)C1)O[C@H]3OC [CESPIHYPOTIN Q] | > 55 µM | > 55 µM |
| C=C1CC[C@@H]2CC[C@]34O[C@@]3(C2(C)C)[C@@](O)(C/C(C)=C/C(=O)C1)O[C@H]4OC | 40 µM | 54 µM |
| C=C1CC[C@@H]2CCC3=C([C@@H](C[C@]4(C)O[C@H]4[C@@H](O)C1)OC3=O)C2(C)C [CESPIHYPOTIN U] | > 60 µM | > 60 µM |
| C=C1CC[C@@H]2CCC3=C([C@@H](C/C(C)=C/C(=O)C1)OC3=O)C2(C)C [CESPIHYPOTIN R] | > 55 µM | 50 µM |

Source: ChEMBL document CHEMBL1151770, “Cespihypotins Q-V, verticillene diterpenoids from Cespitularia hypotentaculata” (2008)
